Experimental data published in ChEMBL document CHEMBL5523695, “Discovery of small molecule benzothiazole and indole derivatives tackling tau 2N4R and α-synuclein fibrils” (Bioorg Med Chem, 2024).
The source made the active and inactive calls. The calls are words filed in the database; no cut-off is given here.

Assays:
[1] = target: Alpha-synuclein (Homo sapiens) (UniProt P37840); assay: Inhibition of recombinant alpha-Synuclein (unknown origin) aggregation assessed as reduction in fluorescence intensity by measuring residual activity at 100 uM measured every 20 mins for 40 to 70 hrs by Thioflavin T based fluorescence analysis relative to control; settings: time 40-70 hrs
In short: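 Recombinant α-syn (2 μM final) in 10 mM PBS pH 7.4 with 0.5 mM SDS and 300 mM NaCl. Compound at 100 μM final, ThT 20 μM, one borosilicate bead per well. Read at 37 °C every 20 min after 10 s shaking, ex 440/em 485 nm, for 40–70 h. Background was ThT plus 0.25 % DMSO without protein. Plateau fluorescence expressed as % of control, triplicates, mean ± SEM.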

[2] = target: Alpha-synuclein (Homo sapiens) (UniProt P37840); assay: Inhibition of recombinant alpha-Synuclein (unknown origin) aggregation assessed as reduction in oligomer formation at compound-protein ratio of 1:0.6 incubated for 10 mins in presence of 53W light exposure for 1 sec by PICUP assay
In short: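 α-Syn (60 μM) in 10 mM phosphate buffer was cross-linked with Ru(bpy)3 (300 μM) and ammonium persulfate (6 mM), compound at 50, 100 or 200 μM. Light from a 53 W incandescent bulb for 1 s. Laemmli/2-mercaptoethanol added, then 95 °C for 10 min. Samples run on 16 % SDS-PAGE with Coomassie stain; oligomer bands at 35–40 kDa assessed. Controls lacked light or Ru(bpy)3.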

[3] = (§1) Cytotoxicity against human M17D cells expressing doxycyclin-inducible alpha-syn-S3K::YFP inclusion-prone fusion protein assessed as reduction in cell confluency at <20 uM treated with compound starting from 24 hrs post plating followed by doxycyclin addition at 48 hrs and measured 96 hrs post plating by Incucyte-based analysis; format: toxicity; settings: 72 h
In short: (§2)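 Dox-inducible M17D-TR/αS-3K::YFP neuroblastoma cells seeded at 30,000 per well. Compound added 24 h after plating at 1.25–40 μM, with 0.1 % DMSO as vehicle. Dox at 1 μg/mL final was added at 48 h. At 96 h, Incucyte imaging gave confluence fold change vs vehicle. N = 2 independent experiments, 6–12 wells total. Mean ± SD, one-way ANOVA with Dunnett's test.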

[4] = target: Alpha-synuclein (Homo sapiens) (UniProt P37840); assay: Inhibition of recombinant alpha-Synuclein (unknown origin) aggregation assessed as reduction in protein fibril formation at 100 uM measured after 68 hrs by TEM analysis
In short: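 α-Syn (2 μM) samples taken from the ThT kinetic runs after about 68 h at 37 °C, compound at 100 μM, vehicle 0.25 % DMSO. Applied to Formvar-carbon copper grids for 1 min, washed, and stained with 1 % uranyl acetate for 1 min. Imaged by TEM at 40k magnification, 100 kV.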

[5] = target: T1, Microtubule-associated protein tau (Homo sapiens, UniProt P10636); assay: Inhibition of unfolded tau 2N4R (unknown origin) aggregation expressed in Escherichia coli Rosetta BL21 cells assessed as appearance of rounded structures at 100 uM measured after 72 hrs by TEM analysis
T1 sequence (P10636 whole entry): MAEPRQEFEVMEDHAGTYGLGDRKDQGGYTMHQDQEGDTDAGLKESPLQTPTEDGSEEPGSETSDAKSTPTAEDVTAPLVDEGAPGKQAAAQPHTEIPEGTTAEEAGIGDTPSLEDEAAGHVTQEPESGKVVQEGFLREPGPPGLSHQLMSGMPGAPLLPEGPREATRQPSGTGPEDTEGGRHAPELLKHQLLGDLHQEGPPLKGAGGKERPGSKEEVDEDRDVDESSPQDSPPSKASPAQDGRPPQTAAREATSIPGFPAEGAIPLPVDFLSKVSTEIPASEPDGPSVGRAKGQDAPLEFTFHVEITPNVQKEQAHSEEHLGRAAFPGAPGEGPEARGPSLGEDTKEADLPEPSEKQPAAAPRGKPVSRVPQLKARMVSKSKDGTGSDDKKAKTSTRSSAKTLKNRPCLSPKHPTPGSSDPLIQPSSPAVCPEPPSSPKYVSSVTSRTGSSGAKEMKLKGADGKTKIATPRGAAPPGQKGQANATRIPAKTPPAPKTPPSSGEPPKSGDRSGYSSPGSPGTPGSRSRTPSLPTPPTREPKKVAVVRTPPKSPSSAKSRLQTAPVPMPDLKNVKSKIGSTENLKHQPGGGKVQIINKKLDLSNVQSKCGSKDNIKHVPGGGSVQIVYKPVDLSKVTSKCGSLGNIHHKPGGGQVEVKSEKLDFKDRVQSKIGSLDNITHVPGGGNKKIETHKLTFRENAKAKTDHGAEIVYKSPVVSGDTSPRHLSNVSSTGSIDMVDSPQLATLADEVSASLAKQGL
In short: (§3)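 Recombinant tau 2N4R (6 μM) incubated with compound at 100 μM, or 0.25 % DMSO, in 10 mM PBS pH 7.4 for 72 h at 37 °C. Placed on Formvar-carbon copper grids for 1 min, rinsed, and negatively stained with 1 % uranyl acetate. TEM at 40k magnification, 100 kV.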

[6] = target: T1, Microtubule-associated protein tau; assay: Inhibition of unfolded tau 2N4R (unknown origin) aggregation expressed in Escherichia coli Rosetta BL21 cells assessed as reduction in formation of large dense accumulation of tau fibrils at 100 uM measured after 72 hrs by TEM analysis; in short: as §3
[7] = target: Alpha-synuclein (Homo sapiens) (UniProt P37840); assay: as §1, with “Inhibition of alpha-syn inclusion formation in” for “Cytotoxicity against”, “inclusions” for “cell confluency at <20 uM”; format: cell-based; settings: time 72.0 hrs
In short: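 M17D-TR/αS-3K::YFP cells seeded at 30,000 per well and dosed 24 h post-plating at 1.25–40 μM (vehicle 0.1 % DMSO). Transgene induced at 48 h with dox at 1 μg/mL final. At 96 h, Incucyte analysis of punctate YFP inclusions, expressed as fold change vs DMSO. Two independent experiments, 6–12 wells total, mean ± SD, Dunnett's post-hoc test.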

[8] = target: T1, Microtubule-associated protein tau; assay: Inhibition of human tau 0N4R aggregation expressed in Escherichia coli Rosetta BL21 cells assessed as reduction in oligomer formation at 50 to 200 uM incubated for 10 mins in presence of 53W light exposure for 60 sec by PICUP assay; settings: dose 50-200 µM
In short: (§4)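 Tau 2N4R or 0N4R, expressed in-house from a pET30a construct in E. coli Rosetta BL21 and purified by heat step plus SP cation exchange, used at 10 μM in 10 mM phosphate buffer. Compound at 50, 100 and 200 μM. Ru(bpy)3 at 300 μM and APS at 6 mM, 60 s light exposure. Samples boiled at 95 °C for 10 min in reducing Laemmli buffer, then 16 % SDS-PAGE with Coomassie.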

[9] = as §1, with “20 to 40” for “<20”; format: toxicity; settings: 72 h, dose 20-40 µM; in short: as §2
[10] = target: T1, Microtubule-associated protein tau; assay: Inhibition of unfolded tau 2N4R (unknown origin) aggregation expressed in Escherichia coli Rosetta BL21 cells assessed as reduction in short and fine needle like fibrils at 100 uM measured after 72 hrs by TEM analysis; in short: as §3
[11] = target: T1, Microtubule-associated protein tau; assay: Inhibition of unfolded tau 2N4R (unknown origin) aggregation expressed in Escherichia coli Rosetta BL21 cells assessed as reduction in protein fibril formation at 100 uM measured after 72 hrs by TEM analysis; in short: as §3
[12] = target: Alpha-synuclein (Homo sapiens) (UniProt P37840); assay: Inhibition of recombinant alpha-Synuclein (unknown origin) aggregation assessed as reduction in fluorescence intensity measured every 20 mins for 40 to 70 hrs by Thioflavin T based fluorescence analysis; settings: dose 3.125-25 µM, time 40-70 hrs
[13] = target: T1, Microtubule-associated protein tau; assay: Inhibition of tau 2N4R (unknown origin) aggregation expressed in Escherichia coli Rosetta BL21 cells assessed as reduction in oligomer formation at 50 to 200 uM incubated for 10 mins in presence of 53W light exposure for 60 sec by PICUP assay; settings: dose 50-200 µM; in short: as §4

SMILES	Activity [1] [%]	other results
COc1cccc2sc(NS(=O)(=O)c3ccccc3)nc12	74.6	–
COc1cccc2sc(NS(=O)(=O)c3cccc([N+](=O)[O-])c3)nc12	40.1	–
O=C(Nc1ccc2[nH]ccc2c1)Nc1ccccc1I	40.3	–
COc1cccc2sc(NC(=O)Nc3ccc(C(F)(F)F)cc3)nc12	94.8	–
O=[N+]([O-])c1ccc(S(=O)(=O)Nc2ccc3[nH]ccc3c2)cc1	97.6	–
O=S(=O)(Nc1cccc2[nH]ccc12)c1ccccc1I	74.8	–
COc1cccc2sc(NC(=O)Nc3ccc(Br)cc3)nc12	170	–
COc1cccc2sc(NS(=O)(=O)c3ccccc3Cl)nc12	19.3	–
COc1cccc2sc(NS(=O)(=O)c3ccccc3C)nc12	32.7	–
COc1cccc2sc(NC(=O)Nc3ccc(F)cc3F)nc12	184	–
COc1cccc2sc(NS(=O)(=O)c3ccc(Br)cc3)nc12	43.1	–
O=[N+]([O-])c1ccc(S(=O)(=O)Nc2ccc3cc[nH]c3c2)cc1	63.5	–
O=C(Nc1ccccc1I)Nc1cccc2[nH]ccc12	38.3	–
COc1cccc2sc(NC(=O)c3ccc([N+](=O)[O-])cc3)nc12	45.4	–
COc1cccc2sc(NC(=O)Nc3ccc(I)cc3)nc12	141	–
COc1cccc2sc(NC(=O)Nc3cccs3)nc12	41.6	–
COc1cccc2sc(NS(=O)(=O)c3ccc([N+](=O)[O-])cc3)nc12	9.5	inhibition [2]: inactive
O=C(Nc1ccc([N+](=O)[O-])cc1)Nc1cccc2[nH]ccc12	4	inhibition [2]: Active; Activity [3]: Non-Toxic; inhibition [4]: Active; inhibition [5]: Active; inhibition [6]: Active; inhibition [7]: Active; inhibition [8]: inactive; Activity [9]: Toxic; inhibition [10]: Active; inhibition [11]: Active; inhibition [12]: Dose-Dependent Effect; inhibition [13]: inactive
O=S(=O)(Nc1ccc2[nH]ccc2c1)c1ccccc1I	59.7	–
COc1cccc2sc(NC(=O)Nc3cc(Cl)cc(Cl)c3)nc12	> 200	–
COc1cccc2sc(NS(=O)(=O)c3cccs3)nc12	41.6	–
COc1cccc2sc(NS(=O)(=O)c3ccc(I)cc3)nc12	42.8	–

SMILES	Activity [1] [%]	other results
COc1cccc2sc(NC(=O)Nc3ccc(Cl)cc3)nc12	173	–
COc1cccc2sc(NC(=O)c3cc(Cl)cc(Cl)c3)nc12	95.4	–
COc1cccc2sc(NS(=O)(=O)c3ccc(Cl)cc3)nc12	40.3	–
COc1cccc2sc(NS(=O)(=O)c3ccccc3I)nc12	5.8	inhibition [2]: inactive
COc1cccc2sc(NS(=O)(=O)c3ccc(F)cc3F)nc12	87.9	–
O=S(=O)(Nc1ccc2cc[nH]c2c1)c1ccccc1I	104	–
COc1cccc2sc(NC(=O)Nc3ccc([N+](=O)[O-])cc3)nc12	79	–
COc1ccccc1S(=O)(=O)Nc1nc2c(OC)cccc2s1	79.3	–
COc1cccc2sc(NS(=O)(=O)c3cc(Cl)cc(Cl)c3)nc12	39.3	–
COc1cccc2sc(NS(=O)(=O)c3ccc(C#N)cc3)nc12	46.1	–
COc1cccc2sc(NS(=O)(=O)c3ccc(C(F)(F)F)cc3)nc12	53.8	–
COc1cccc2sc(NS(=O)(=O)c3ccccc3[N+](=O)[O-])nc12	41	–
COc1cccc2sc(NC(=O)Nc3cccc(C(F)(F)F)c3)nc12	> 200	–
COc1cccc2sc(NS(=O)(=O)c3ccc(F)cc3)nc12	70.4	–
COc1cccc2sc(NC(=O)Nc3cccc([N+](=O)[O-])c3)nc12	78.1	–
COc1cccc2sc(NC(=O)Nc3ccc(C#N)cc3)nc12	> 200	–
O=C(Nc1ccc2cc[nH]c2c1)Nc1ccccc1I	83.4	–
O=C(Nc1ccc([N+](=O)[O-])cc1)Nc1ccc2[nH]ccc2c1	2.9	Activity [3]: Non-Toxic; inhibition [4]: Active; inhibition [5]: Active; inhibition [6]: Active; inhibition [7]: Active; inhibition [8]: inactive; Activity [9]: Toxic; inhibition [10]: Active; inhibition [11]: Active; inhibition [13]: inactive
O=[N+]([O-])c1ccc(S(=O)(=O)Nc2cccc3[nH]ccc23)cc1	83.9	–
COc1cccc2sc(NC(=O)c3ccc(C(F)(F)F)cc3)nc12	116	–
COc1cccc2sc(NS(=O)(=O)c3cccc(C(F)(F)F)c3)nc12	56	–

Now from value to compound, other results behind:

Activity [1] [%]	SMILES	other results
> 200	COc1cccc2sc(NC(=O)c3ccc(I)cc3)nc12	–
64.9	COc1cccc2sc(NS(=O)(=O)c3ccccc3F)nc12	–
137	COc1cccc2sc(NC(=O)c3ccccc3C)nc12	–
116	COc1cccc2sc(NC(=O)c3ccc(Cl)cc3)nc12	–
199	COc1ccccc1NC(=O)Nc1nc2c(OC)cccc2s1	–
145	COc1cccc2sc(NC(=O)Nc3ccc(F)cc3)nc12	–
98.7	COc1cccc2sc(NC(=O)c3ccccc3F)nc12	–
84.7	COc1cccc2sc(NC(=O)c3cccc(C(F)(F)F)c3)nc12	–
103	COc1cccc2sc(NC(=O)c3ccc(F)cc3)nc12	–
148	COc1cccc2sc(NC(=O)Nc3ccccc3C)nc12	–
102	COc1cccc2sc(NC(=O)c3ccccc3[N+](=O)[O-])nc12	–
182	COc1ccccc1C(=O)Nc1nc2c(OC)cccc2s1	–
> 200	COc1cccc2sc(NC(=O)Nc3ccccc3F)nc12	–
48.1	COc1cccc2sc(NC(=O)c3cccc([N+](=O)[O-])c3)nc12	–
130	COc1cccc2sc(NC(=O)Nc3ccccc3)nc12	–
128	COc1cccc2sc(NC(=O)c3ccc(F)cc3F)nc12	–
128	COc1cccc2sc(NC(=O)c3ccc(C#N)cc3)nc12	–
86.6	COc1cccc2sc(NC(=O)c3cccs3)nc12	–
262	COc1cccc2sc(NC(=O)c3ccccc3Cl)nc12	–
> 200	COc1cccc2sc(NC(=O)c3ccc(Br)cc3)nc12	–
137	COc1cccc2sc(NC(=O)c3ccccc3I)nc12	–
64.4	COc1cccc2sc(NC(=O)Nc3ccccc3[N+](=O)[O-])nc12	–
125	COc1cccc2sc(NC(=O)Nc3ccccc3I)nc12	–
107	COc1cccc2sc(NC(=O)c3ccccc3)nc12	–
